Bioassay records from PubChem.
Compounds with a hit are over-represented: about 11% of the library has one in this group of screens.
D1 mod: allosterically modulates the human D1 dopamine receptor. 58,000 tested, 5.9% active. HEK293 D1, CRE-luciferase, dopamine EC30 potentiation; actives deviate in either direction. P21728. B-score at 10 µM;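 active means luminescence count or its row- and column-corrected plate score outside the 99.7% band of the plate's sample wells, on either side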
S1P1 ag-PAM: agonists and agonism potentiators of human S1P1 receptor; P21453; S1P1 CRE-bla cells, forskolin, beta-lactamase FRET, potentiator mode; S1P1 agonist co-added at EC20, 2 nM; 100% = saturating reference agonist, 0% = basal; activation, % at 9.5 µM; 56,000 tested, 0.57% active; AID 449;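 active means activation above a cutoff set at the mean activation of all tested compounds plus 3 SD, cut at about 54% in these data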;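 further: forskolin at 4 µM as EC80 and the EC20 agonist is SEW2871; 100% = SEW2871 at its EC100 plus forskolin at EC80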
Target sequence (P21453 whole entry, looked up): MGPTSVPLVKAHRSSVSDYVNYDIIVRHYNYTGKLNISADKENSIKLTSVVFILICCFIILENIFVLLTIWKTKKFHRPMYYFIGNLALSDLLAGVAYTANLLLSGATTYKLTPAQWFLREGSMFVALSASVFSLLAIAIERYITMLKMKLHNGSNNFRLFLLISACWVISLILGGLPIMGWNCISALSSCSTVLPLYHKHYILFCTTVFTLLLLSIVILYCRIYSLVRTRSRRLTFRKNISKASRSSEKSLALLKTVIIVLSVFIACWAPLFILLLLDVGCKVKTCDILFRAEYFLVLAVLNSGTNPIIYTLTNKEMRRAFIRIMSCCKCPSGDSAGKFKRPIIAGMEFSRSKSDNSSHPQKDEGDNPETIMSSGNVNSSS
M1 antagonist: blocks the rat M1 muscarinic receptor response to acetylcholine | B-score at 10 µM | 64,000 tested, 3.4% active | AID 628 | CHO-M1 cells, Fluo-4 calcium, ACh EC80 antagonist mode; hits give low values;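 active means calcium fluorescence response, raw or row-and-column corrected B-score, differing from the plate sample mean either way at a set confidence level, mostly lower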
M1 agonist: M1 muscarinic receptor agonism; 64,000 tested, 3% active; B-score at 10 µM; AID 626; CHO-M1 cells, Fluo-4 calcium fluorescence, agonist mode; hits give high values;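 active means fluorescence rise, raw or as B-score row- and column-corrected plate score, outside the 99.7% band of its plate's samples, either direction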
S1P3 agonist: activates the human S1P3 receptor | Q99500 | S1P3 NFAT-BLA reporter cells, agonism, FRET ratio; relative to 1 µM S1P, basal subtracted | activation, % at 4.5 µM | 60,000 tested, 0.1% active | AID 373;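 active means activation above the screen-wide mean plus 3 SD, cut at about 4.5% in these data, passing the limit was not always enough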
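Benchmarks: high control 1 µM S1P / System: stable CHO line with human S1P3, Gα16, NFAT-BLA reporter / Dosing: single compound concentration, 4.5 µM final / Timing: 4 h compound at 37 °C, 2 h substrate at RT / Measured by: FRET β-lactamase substrate fluorescence, excitation 405 nm, 460/535 nm emission ratio, background-subtracted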
M1 antag conf: confirmation of rat M1 muscarinic receptor antagonists | AID 677 | 1,700 tested, 43% active | CHO-M1 cells, Fluo-4 calcium, ACh EC80 antagonism; hits give low values | shares compounds with M1 antagonist | calcium response (max-min fluorescence) at 10 µM;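 active means calcium response below the same-plate mean of wells given acetylcholine alone at its 80%-effect dose, minus 3 SD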;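 further: raw fluorescence intensity difference in arbitrary instrument units and not normalized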
mGluR4 antag: mGluR4 (human) activity, M1 antagonist secondary assay | shares compounds with M1 antagonist | CHO-mGluR4 calcium flux, Fluo-4 fluorescence, glutamate EC80; hits give low values | fluorescence response (max-min) at 10 µM | 1,700 tested, 0.9% active | AID 678;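 active means fluorescence response below the plate's average for near-maximal glutamate wells, less 3 SD of those wells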;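 further: raw unnormalized fluorescence span taken in the window right after glutamate addition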
D1 mod confirm: confirmation of human D1 dopamine receptor allosteric modulators | 2,200 tested, 88% active | luminescence at 10 µM | HEK293 D1 CRE-luciferase, dopamine EC30 potentiation; hits give high values | AID 642 | shares compounds with D1 mod;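 active means luminescence in either of two replicates above the same-plate mean plus 3 SD of the low-dose dopamine control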
D1 no dopamine: activates D1 CRE-luciferase signal without dopamine present; HEK293 D1 CRE-luciferase, luminescence, no dopamine; hits give high values; 1,900 tested, 0.8% active; luminescence at 10 µM; shares compounds with D1 mod; in the data active means luminescence above about 3900
Isoprot counter: isoproterenol response counter-screen activity for D1 modulators; AID 647; 2,200 tested, 63% active; shares compounds with D1 mod; calls only at 10 µM; HEK293 D1 CRE-luciferase, isoproterenol EC30 counter-screen;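 active means luminescence in either replicate above plate mean of wells with a partly effective reference agonist dose plus 3 SD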;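 further: isoproterenol raises cAMP through native beta-adrenoceptor Gs so signal bypasses D1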
Starred values were filed as active, the others as inactive; i = inactive; . = not tested or not shown; + = active, no number.

SMILES	D1 mod	S1P1 ag-PAM	M1 antagonist	M1 agonist	S1P3 agonist	M1 antag conf	mGluR4 antag	D1 mod confirm	D1 no dopamine	Isoprot counter
COc1ccc(C2CC(c3cc(OC)ccc3OC)n3nnnc3N2)cc1 (stereo not given)	2.7*	-28	-17*	1.4	0	635	240	9576*	1560	i
O=C(c1ccco1)N1CCN(S(=O)(=O)c2ccc3c(c2)CCN3C(=O)C2CC2)CC1	4.2*	-45	-2.4*	-1.2	0	633	242	11508*	1616	i
Cc1ccc(N2CC(C(=O)Nc3ccncc3)CC2=O)cc1 (stereo not given)	-0.39	5	0.053	0.35	0	.	.	.	.	.
c1ccc(-c2cc(-c3nc(-c4ccccn4)no3)c3ccccc3n2)cc1	1.1	-7	0.51	-0.69	-3	.	.	.	.	.
COc1ccc(C(=O)Nc2nnc(Cc3cccs3)s2)cc1OC	3*	-16	-17*	-1.1	-2	621	244	9388*	1740	i
C/C=C/Cn1c(SCc2ccccc2)nc2c1c(=O)[nH]c(=O)n2C	15*	-5	-2.7*	0.67	-1	589	245	16256*	1572	+
CCOC(=O)N1CCC(NC(=O)CCc2c(C)nc3c(c(C)nn3C(C)(C)C)c2C)CC1	-0.33	-24	-1*	-0.072	0	430	228	.	.	.
COc1cc2c(cc1OC)CN(Cc1ccc(OC)c(C)c1OC)CC2	-0.33	21	-3.4*	-1.8	-2	406*	274	.	.	.
CC(=O)N1CCCc2cc(S(=O)(=O)NCCC3=CCCCC3)ccc21	-0.28	58	-1.2	-0.84	-1	.	.	.	.	.
CCc1ccc(-c2nc(CN3CCC(C(=O)N4CCN(c5ccccn5)CC4)CC3)c(C)o2)cc1	7.1*	24	-2.6*	0.42	-1	411	213	6240*	.	+
CC(C)=CCCC(C)CN(C)CCc1ccccn1 (stereo not given)	-0.29	-20	-3.1*	0.72	-2	569*	198	.	.	.
Cc1ccc(C)c(-c2nnc(OCC(=O)Nc3cc(C)on3)c3ccccc23)c1	2.1	-15	0.27	-0.68	1	.	.	.	.	.
CCC(=O)N1c2ccc(S(=O)(=O)CCC(=O)N3CCn4c3nc3ccccc34)cc2CC1C (stereo not given)	3.9*	-24	-3.3*	0.61	0	508	208	12244*	1788	+
CCN=C1SC(C(N)=O)CC(=O)N1CC (stereo not given)	6.3*	-2	-15*	-0.13	-1	651	207	10588*	1464	i
CCCCSc1nc2c(cnn2-c2ccc(F)cc2)c(=O)[nH]1	7*	-22	-2.9*	0.039	-1	643	155	7560*	1648	i
O=c1c2c3nc4ccccc4nc3n(-c3ccc4c(c3)OCCO4)c2ncn1C1CCCC1	-0.93	12	0.19	0.12	-2	.	.	.	.	.
CC(C)Oc1ccc(C(=O)Nc2ccc(N3CCCC3)cc2)cc1	-0.78	18	-2.1*	-0.018	-2	405*	249	.	.	.
O=c1c2ccccc2n(Cc2ccc(F)cc2)c(=O)n1C1CCCC1	4.9*	-3	-14*	-0.00025	-1	576	252	9856*	1664	+
COc1ccc(-c2csc(=Nc3ccccc3)n2CCO)cc1	.	.	0.094	2	.	.	.	.	.	.
Cn1c(=O)c2c(nc(N3CCNCC3)n2Cc2cccc3ccccc23)n(C)c1=O	0.21	1	0.15	-0.95	0	.	.	.	.	.
O=C(CN1CCCC1)N1c2ccccc2Sc2ccccc21	-0.74	11	-19*	0.12	-1	666	218	.	.	.
CCOC(=O)c1oc2ccc(Br)cc2c1NC(=O)CN1CCN(C)CC1	5.7*	-9	-2.9*	-0.52	0	450*	296	5896*	1096	i
O=C(CCC1CCCCC1)NCc1ccncc1	-0.068	.	-1.5	-1.3	-1	.	.	.	.	.
Cc1cc(-c2nnc3sc(C4CCCCC4)nn23)n[nH]1	7.8*	-1	-0.13*	-0.075	0	518	214	14928*	.	+
CC1CCN(Cc2ccc(NC(=O)CC3Oc4ccccc4NC3=O)cc2)CC1 (stereo not given)	2.8*	-1	-11*	-0.7	0	24*	229	5132	1676	i
SMILES	D1 mod	S1P1 ag-PAM	M1 antagonist	M1 agonist	S1P3 agonist	M1 antag conf	mGluR4 antag	D1 mod confirm	D1 no dopamine	Isoprot counter
CCSc1nc2cc(OC)c(OC)cc2c(=O)n1CC	11*	-36	-3.1*	0.25	1	566	241	13604*	1368	+
Nc1ccc(CN2CCN(c3ccc4ccccc4n3)CC2)cc1	-2.9	17	-0.26	-0.07	0	.	.	.	.	.
CCOc1nc(C#N)nc(N2CCCCC2)n1	2.6*	-25	-1.2*	-1.6	0	430*	234	10912*	1612	+
CC(C(=O)Nc1ccc2c(c1)OCO2)N(c1ccc(Cl)cc1)S(C)(=O)=O (stereo not given)	0.24	.	-0.62	0.2	-1	.	.	.	.	.
O=C(Cn1cnc2c(nnn2-c2ccc(F)cc2)c1=O)N1CCCC1	1.3	-24	0.14	-0.081	-1	.	.	.	.	.
Cc1cc(O)c(C(C)C)cc1NC(=O)Cn1nc(C)c2ccccc2c1=O	0.63	-2	.	.	-1	.	.	.	.	.
Cc1ccc(S(=O)(=O)N2CCN(C3CCN(Cc4ccccc4)CC3)CC2)cc1	0.055	6	-15*	-0.031	-2	292*	265	.	.	.
COc1ccccc1N1CCN(c2nc3ccccc3nc2C(C#N)C(=O)OC(C)C)CC1 (stereo not given)	-0.76	-12	-1.6	1.1	-1	.	.	.	.	.
CCN(CC)CCOc1c(Br)ccc2c1sc1nc3n(c(=O)c12)CCC3	2.7*	-25	-11*	-0.055	0	130*	229	8312*	1568	i
Cc1nc2sc(C(c3ccccc3)N3CCN(C)CC3)c(O)n2n1 (stereo not given)	0.014	-14	-0.46	0.0013	-1	.	.	.	.	.
O=C(NCN1C(=O)C2C3C=CC(C3)C2C1=O)Nc1nccs1 (stereo not given)	-0.67	-30	0.15	-0.055	0	.	.	.	.	.
O=S(=O)(Nc1nc2ccccc2nc1Nc1ccc2c(c1)OCCO2)c1cccs1	-1.3	4	0.0058	0.022	0	.	.	.	.	.
CCc1ccccc1N(C(=O)c1cccs1)C1C=CS(=O)(=O)C1 (stereo not given)	0.0045	-6	-0.03	0.041	1	.	.	.	.	.
